Experimental data taken from ChEMBL document CHEMBL1914438, “Synthesis and biological activity of novel N-cycloalkyl-(cycloalkylaryl)-2-[(3-R-2-oxo-2H-[1,2,4]triazino[2,3-c]quinazoline-6-yl)thio]acetamides” (2011).
Calls of active or inactive are those of the source. No cut-off for these calls is given here.

Key:
[1] = system: Photobacterium leiognathi; experiment: Antibacterial activity against Photobacterium leiognathi Sh1 assessed as inhibition of bacterial luminescence at 0.1 mg/mL after 10 mins by bioluminometry-based acute action test; assay type: functional; parameters: scale not given: the % may be the effect or the level left
How it was run: (§1)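 Marine P. leiognathi Sh1 (Azov Sea shrimp isolate) diluted in chloride solution to 10^5 cells/mL; compounds suspended in DMSO mixed with 1 mL bacterial suspension. Acute test: 10 min at 25 °C, then bioluminescence measured by bioluminometer as % of compound-free control. Tetracycline reference.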

[2] = system: Photobacterium leiognathi; experiment: Antibacterial activity against Photobacterium leiognathi Sh1 assessed as inhibition of bacterial luminescence at 0.1 mg/mL after 10 mins by bioluminometry-based chronic action test; assay type: functional; parameters: scale not given: the % may be the effect or the level left
How it was run: (§2)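 Chronic (growth plus luminescence) test with P. leiognathi Sh1 at 10^5 cells/mL in chloride solution, compounds added in DMSO. After 10 min at 25 °C, growth medium added at 1:50 and the mix incubated 16–18 h at 30 °C. Luminescence then measured by bioluminometer as % of untreated control. Tetracycline reference.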

[3] = system: Photobacterium leiognathi; experiment: Antibacterial activity against Photobacterium leiognathi Sh1 assessed as inhibition of bacterial luminescence at 0.25 mg/mL after 10 mins by bioluminometry-based chronic action test; assay type: functional; parameters: scale not given: the % may be the effect or the level left; how it was run: as §2
Escherichia coli [4] = experiment: Antibacterial activity against Escherichia coli at 1 to 5 mg/mL after 24 hrs by stiff-plate agar-diffusion method; assay type: functional, organism-based
How it was run: (§3)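 Agar diffusion (stiff plate) with test substances at 5 mg/mL in grooves, allowed to diffuse into nutrient agar; inoculum 10^9 c.f.u./mL; bacteria incubated 24 h at 35 °C. Read-out: inhibition zone diameter (not sensitive 11–15 mm, sensitive 16–25 mm, highly sensitive >25 mm). Vancomycin and oxacillin as standards; three repeats.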

Staphylococcus aureus [5] = experiment: Antibacterial activity against Staphylococcus aureus at 1 to 5 mg/mL after 24 hrs by stiff-plate agar-diffusion method; assay type: functional, organism-based; how it was run: as §3
Mycobacterium [6] = experiment: Antibacterial activity against Mycobacterium luteum at 1 to 5 mg/mL after 24 hrs by stiff-plate agar-diffusion method; assay type: functional, organism-based; how it was run: as §3
Yamadazyma tenuis [7] = experiment: Antifungal activity against Candida tenuis at 1 to 5 mg/mL after 48 to 72 hrs by stiff-plate agar-diffusion method; assay type: functional, organism-based
How it was run: (§4)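 Fungal plates run by stiff-plate agar diffusion, substances applied to grooves at 5 mg/mL; 10^9 c.f.u./mL cells; incubation 48–72 h at 28–30 °C. Inhibition zone diameter scored (11–15 mm not sensitive, 16–25 mm sensitive, >25 mm highly sensitive). Nystatin standard; experiments done three times.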

Aspergillus niger [8] = experiment: Antifungal activity against Aspergillus niger at 1 to 5 mg/mL after 48 to 72 hrs by stiff-plate agar-diffusion method; assay type: functional, organism-based; how it was run: as §4
[9] = system: Photobacterium leiognathi; experiment: Antibacterial activity against Photobacterium leiognathi Sh1 assessed as inhibition of bacterial luminescence at 0.025 mg/mL after 10 mins by bioluminometry-based chronic action test; assay type: functional; parameters: scale not given: the % may be the effect or the level left; how it was run: as §2
[10] = system: Photobacterium leiognathi; experiment: Antibacterial activity against Photobacterium leiognathi Sh1 assessed as inhibition of bacterial luminescence at 0.25 mg/mL after 10 mins by bioluminometry-based acute action test; assay type: functional; parameters: scale not given: the % may be the effect or the level left; how it was run: as §1
[11] = system: Photobacterium leiognathi; experiment: Antibacterial activity against Photobacterium leiognathi Sh1 assessed as inhibition of bacterial luminescence at 0.025 mg/mL after 10 mins by bioluminometry-based acute action test; assay type: functional; parameters: scale not given: the % may be the effect or the level left; how it was run: as §1
Escherichia coli [12] = experiment: Antibacterial activity against Escherichia coli assessed as zone of inhibition at 0.5 mg/mL after 24 hrs by stiff-plate agar-diffusion method; assay type: functional; settings: read-out: DIZ
Escherichia coli [13] = experiment: Antibacterial activity against Escherichia coli assessed as zone of inhibition at 0.1 mg/mL after 24 hrs by stiff-plate agar-diffusion method; assay type: functional; settings: read-out: DIZ
Staphylococcus aureus [14] = experiment: Antibacterial activity against Staphylococcus aureus assessed as zone of inhibition at 0.5 mg/mL after 24 hrs by stiff-plate agar-diffusion method; assay type: functional; settings: read-out: DIZ
Staphylococcus aureus [15] = experiment: Antibacterial activity against Staphylococcus aureus assessed as zone of inhibition at 0.1 mg/mL after 24 hrs by stiff-plate agar-diffusion method; assay type: functional; settings: read-out: DIZ
Mycobacterium [16] = experiment: Antibacterial activity against Mycobacterium luteum assessed as zone of inhibition at 0.5 mg/mL after 24 hrs by stiff-plate agar-diffusion method; assay type: functional; settings: read-out: DIZ
Mycobacterium [17] = experiment: Antibacterial activity against Mycobacterium luteum assessed as zone of inhibition at 0.1 mg/mL after 24 hrs by stiff-plate agar-diffusion method; assay type: functional; settings: read-out: DIZ
Yamadazyma tenuis [18] = experiment: Antifungal activity against Candida tenuis assessed as zone of inhibition at 0.5 mg/mL after 48 to 72 hrs by stiff-plate agar-diffusion method; assay type: functional; settings: read-out: DIZ
Yamadazyma tenuis [19] = experiment: Antifungal activity against Candida tenuis assessed as zone of inhibition at 0.1 mg/mL after 48 to 72 hrs by stiff-plate agar-diffusion method; assay type: functional; settings: read-out: DIZ
Aspergillus niger [20] = experiment: Antifungal activity against Aspergillus niger assessed as zone of inhibition at 0.1 mg/mL after 48 to 72 hrs by stiff-plate agar-diffusion method; assay type: functional; settings: read-out: DIZ
Aspergillus niger [21] = experiment: Antifungal activity against Aspergillus niger assessed as zone of inhibition of late spore formation at 0.5 mg/mL after 48 to 72 hrs by stiff-plate agar-diffusion method; assay type: functional; settings: read-out: DIZ
CCRF-CEM = experiment: Cytotoxicity against human CCRF-CEM cells assessed as cell growth at 10^-5 M after 48 hrs by SRB assay; assay type: functional; settings: read-out: Activity
How it was run: (§5)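 NCI 60-cell-line one-dose primary screen: cells inoculated and preincubated 24–48 h, then test agent added at a single 10^-5 M concentration for a further 48 h. Endpoint is sulforhodamine B protein staining read spectrophotometrically. Reported as percent growth relative to untreated control cells.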

SNB-75 = experiment: Cytotoxicity against human SNB75 cells assessed as cell growth at 10^-5 M after 48 hrs by SRB assay; assay type: functional; settings: SNB-75, 48 h, read-out: Activity
How it was run: (§6)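 NCI human tumor cell line panel from nine cancer types. Each line was inoculated and preincubated 24–48 h, then exposed to a single concentration (10^-5 M) for 48 h. Growth was read by sulforhodamine B protein staining, measured spectrophotometrically. Value reported as percent growth of treated cells relative to untreated controls.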

CAKI-1 = experiment: Cytotoxicity against human Caki1 cells assessed as cell growth at 10^-5 M after 48 hrs by SRB assay; assay type: functional; settings: CAKI-1, 48 h, read-out: Activity; how it was run: as §5
UO-31 = experiment: Cytotoxicity against human UO31 cells assessed as cell growth at 10^-5 M after 48 hrs by SRB assay; assay type: functional; settings: UO-31, 48 h, read-out: Activity; how it was run: as §6
PC-3 = experiment: Cytotoxicity against human PC3 cells assessed as cell growth at 10^-5 M after 48 hrs by SRB assay; assay type: functional; settings: PC-3, 48 h, read-out: Activity; how it was run: as §6
Escherichia coli [22] = experiment: Antibacterial activity against Escherichia coli assessed as zone of inhibition at 0.01 mg/mL after 24 hrs by stiff-plate agar-diffusion method; assay type: functional
How it was run: (§7)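 Stiff-plate agar diffusion. Inoculum 10^9 c.f.u./mL. Compounds were streaked across grooves in the agar nutrient plate and left to diffuse. Plates were incubated 24 h at 35 °C. Read-out was inhibition zone diameter: 11–15 mm not sensitive, 16–25 mm sensitive, >25 mm highly sensitive. Vancomycin and oxacillin were the standards. Three repeats.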

Staphylococcus aureus [23] = experiment: Antibacterial activity against Staphylococcus aureus assessed as zone of inhibition at 0.01 mg/mL after 24 hrs by stiff-plate agar-diffusion method; assay type: functional; how it was run: as §7
Mycobacterium [24] = experiment: Antibacterial activity against Mycobacterium luteum assessed as zone of inhibition at 0.01 mg/mL after 24 hrs by stiff-plate agar-diffusion method; assay type: functional; how it was run: as §7
Yamadazyma tenuis [25] = experiment: Antifungal activity against Candida tenuis assessed as zone of inhibition at 0.01 mg/mL after 48 to 72 hrs by stiff-plate agar-diffusion method; assay type: functional
How it was run: (§8)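 Fungi were tested by stiff-plate agar diffusion from a 10^9 c.f.u./mL inoculum. Compounds were placed in agar grooves and allowed to diffuse. Incubation was 48–72 h at 28–30 °C. Inhibition zone diameter was scored as not sensitive (11–15 mm), sensitive (16–25 mm) or highly sensitive (>25 mm). Nystatin was the standard. Experiments were done in triplicate.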

Aspergillus niger [26] = experiment: Antifungal activity against Aspergillus niger assessed as zone of inhibition at 0.01 mg/mL after 48 to 72 hrs by stiff-plate agar-diffusion method; assay type: functional; how it was run: as §8
[27] = system: Photobacterium leiognathi; experiment: Antibacterial activity against Photobacterium leiognathi Sh1 at 0.1 to 0.25 ug/mL; assay type: functional, organism-based
[28] = in the assay text read “after 16 to 18 hrs” for “after 10 mins”

Row | Molecule | Activity [1] [%] | Activity [2] [%] | Activity [3] [%] | Activity (Escherichia coli [4]) | Activity (Staphylococcus aureus [5]) | Activity (Mycobacterium [6]) | Activity (Yamadazyma tenuis [7]) | Activity (Aspergillus niger [8]) | Activity [9] [%] | Activity [10] [%] | Activity [11] [%] | also measured
1 | O=C(CSc1nc2ccccc2c2nc(=O)c(-c3ccccc3)nn12)NC12CC3CC(CC(C3)C1)C2 | 80.43 | 85.71 | 78.57 | inactive | inactive | inactive | inactive | inactive | 97.14 | 56.52 | 86.96 | –
2 | Cc1nn2c(SCC(=O)Nc3ccc(C45CC6CC(CC(C6)C4)C5)cc3)nc3ccccc3c2nc1=O | 65.71 | 94.57 | 50 | – | – | – | – | – | 86.96 | 32.86 | 90 | zone of inhibition at 500 µg/mL (Escherichia coli [12]): 0 mm; zone of inhibition at 100 µg/mL (Escherichia coli [13]): 0 mm; zone of inhibition at 500 µg/mL (Staphylococcus aureus [14]): 0 mm; zone of inhibition at 100 µg/mL (Staphylococcus aureus [15]): 0 mm; zone of inhibition at 500 µg/mL (Mycobacterium [16]): 0 mm; zone of inhibition at 100 µg/mL (Mycobacterium [17]): 0 mm; zone of inhibition at 500 µg/mL (Yamadazyma tenuis [18]): 0 mm; zone of inhibition at 100 µg/mL (Yamadazyma tenuis [19]): 0 mm; zone of inhibition at 100 µg/mL (Aspergillus niger [20]): 0 mm; zone of inhibition at 500 µg/mL (Aspergillus niger [21]): 21 mm
3 | Cc1nn2c(SCC(=O)NC34CC5CC(CC(C5)C3)C4)nc3ccccc3c2nc1=O | 0 | 1.88 | 0 | inactive | inactive | inactive | inactive | inactive | 25 | 0 | 36 | –
4 | Cc1nn2c(SCC(=O)O)nc3ccccc3c2nc1=O | 0 | – | – | inactive | inactive | inactive | inactive | inactive | – | 0 | 66.7 | Activity [2, 28]: 61.5%; Activity [3, 28]: 0%; growth at 10 µM (CCRF-CEM): 93.3%; growth at 10 µM (SNB-75): 83.5%; growth at 10 µM (CAKI-1): 96%; growth at 10 µM (UO-31): 87.1%; growth at 10 µM (PC-3): 84.5%; Activity [9, 28]: 36.4%
5 | NYSTATIN | – | – | – | – | – | – | – | – | – | – | – | inhibition zone (IZ) (Escherichia coli [22]): 0 mm; inhibition zone (IZ) (Staphylococcus aureus [23]): 11 mm; inhibition zone (IZ) (Mycobacterium [24]): 15 mm; inhibition zone (IZ) (Yamadazyma tenuis [25]): 24 mm; inhibition zone (IZ) (Aspergillus niger [26]): 25 mm
6 | CN(C)[C@@H]1C(O)=C(C(N)=O)C(=O)[C@@]2(O)C(O)=C3C(=O)c4c(O)cccc4[C@@](C)(O)[C@H]3C[C@@H]12 [TETRACYCLINE] | 9.1 | – | – | – | – | – | – | – | – | 0 | 80.7 | Activity [2, 28]: 0%; Activity [3, 28]: 0%; Activity [9, 28]: 0%
7 | O=C(CSc1nc2ccccc2c2nc(=O)c(-c3ccccc3)nn12)Nc1ccc(C23CC4CC(CC(C4)C2)C3)cc1 | 80.88 | 111.25 | 66.25 | inactive | inactive | inactive | inactive | inactive | 118.75 | 54.41 | 102.94 | –
8 | CCC1C2CCC(C2)C1NC(=O)CSc1nc2ccccc2c2nc(=O)c(C)nn12 (centres undefined) | 104.17 | – | – | inactive | inactive | inactive | inactive | inactive | – | 62.5 | 91.67 | Activity [2, 28]: 93.06%; Activity [3, 28]: 86.11%; Activity [9, 28]: 90.28%
9 | Cc1n[nH]c(-c2ccccc2N)nc1=O | – | – | – | – | – | – | – | – | – | – | – | Activity [27]: Active
10 | Cc1ccc(-c2nn3c(SCC(=O)Nc4ccc(C56CC7CC(CC(C7)C5)C6)cc4)nc4ccccc4c3nc2=O)cc1 | 96.15 | 140 | 16 | inactive | inactive | inactive | inactive | inactive | 170 | 50 | 84.62 | –
11 | Cc1onc(-c2ccccc2)c1C(=O)N[C@@H]1C(=O)N2[C@@H]1SC(C)(C)[C@@H]2C(=O)O [OXACILLIN] | – | – | – | – | – | – | – | – | – | – | – | zone of inhibition at 10 µg/mL (Escherichia coli [22]; read-out: DIZ): 0 mm; zone of inhibition at 10 µg/mL (Staphylococcus aureus [23]; read-out: DIZ): 21 mm; zone of inhibition at 10 µg/mL (Mycobacterium [24]; read-out: DIZ): 0 mm; zone of inhibition at 10 µg/mL (Yamadazyma tenuis [25]; read-out: DIZ): 0 mm; zone of inhibition at 10 µg/mL (Aspergillus niger [26]; read-out: DIZ): 0 mm
